Activity calls are given as the source filed them.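 How the source made its calls: active means progeny virus titer drops over tenfold versus the untreated infected control, meaning log virus titer change below -1; inactive means the rest.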
Tested on: HEp-2 cells, RSV plaque reduction, virus titer
Experiment: antiviral reduction of RSV infectious yield – plaque reduction, HEp-2 cells, set 3, orthogonal assay for RSV antiviral project (AID 540320)
Conditions: at 10 µM; hits give low values
Outline: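 Assay system: HEp-2 cells infected with RSV Long strain; Reagent: RSV Long, MOI 0.1; Compound: single dose, 0.5% DMSO; Incubation: 48 h compound exposure at 37 °C after infection; Signal: plaque assay on fresh HEp-2, PFA fixation, neutral red staining; Measure: progeny virus titer in 48 h culture supernatant; Control set: Ribavirin 35 µM.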

Row | Structure (SMILES) | log virus titer change
1 | Cc1ccc(Cn2c(=O)n(Cc3ccc(C(=O)Nc4ccncc4)cc3)c(=O)c3ccccc32)cc1 | -3.25
2 | Cc1ccc(Cn2c(=O)n(Cc3ccc(C(=O)Nc4nccs4)cc3)c(=O)c3ccccc32)cc1 | -0.01 (inactive)
3 | COCCCNC(=O)c1ccc(Cn2c(=O)c3ccccc3n(Cc3ccc(OC)cc3)c2=O)cc1 | -2.72
4 | COCCCNC(=O)c1ccc(Cn2c(=O)c3ccccc3n(Cc3ccc(C(F)(F)F)cc3)c2=O)cc1 | -2.66
5 | COCCCNC(=O)c1ccc(Cn2c(=O)c3ccccc3n(Cc3ccc(C)c(C(F)(F)F)c3)c2=O)cc1 | -2.37
6 | Cc1ccc(F)cc1NC(=O)[C@@H]1CCCN1S(=O)(=O)c1cccc2cccnc12 | -0.33 (inactive)
7 | COCCCNC(=O)c1ccc(Cn2c(=O)c3ccccc3n(Cc3ccc(Cl)cc3)c2=O)cc1 | -3.12
8 | COCCCNC(=O)c1ccc(Cn2c(=O)c3ccccc3n(Cc3ccc([N+](=O)[O-])cc3)c2=O)cc1 | -4.94
9 | COCCCNC(=O)c1ccc(Cn2c(=O)c3ccccc3n(Cc3ccc4nonc4c3)c2=O)cc1 | -2.05
10 | Cc1cccc(NC(=O)[C@@H]2CCCN2S(=O)(=O)c2cccc3cccnc23)c1C | -0.39 (inactive)
11 | Cc1ccc(Cn2c(=O)n(Cc3ccc(C(=O)Nc4cc(C)nc5ccccc45)cc3)c(=O)c3ccccc32)cc1 | -0.61 (inactive)
12 | Cc1cc(NC(=O)[C@@H]2CCCN2S(=O)(=O)c2cccc3cccnc23)n(C(C)(C)C)n1 | -0.71 (inactive)
13 | COCCCNC(=O)c1ccc(Cn2c(=O)c3ccc(Br)cc3n(Cc3ccc(C)cc3)c2=O)cc1 | -0.31 (inactive)
14 | Cc1ccc(Cn2c(=O)n(Cc3ccc(C(=O)NC(C)(C)C)cc3)c(=O)c3ccccc32)cc1 | -5.38
15 | COCCCNC(=O)c1ccc(Cn2c(=O)c3ccccc3n(Cc3ccc(Br)cc3)c2=O)cc1 | -4.51

— PubChem BioAssay AID540320 (Southern Research Specialized Biocontainment Screening …, 2011)
